Rows were chosen to be rich in hits. Some 3.8% of all compounds tested hit in one or more screens of this group.
hERG rescue – hERG rescue from dofetilide block, primary screen, cell-based, CHO-hERG, FluxOR thallium flux, dofetilide IC70; 0.51% of 310,000 active; dofetilide IC70 present; AID 1511, 2009; activation (rescue from dofetilide block), less the hit threshold, % at 10 µM;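 active means activation above the mean of controls blocked by dofetilide plus 5 SD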;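 further: thallium influx through hERG after potassium depolarization seen as dye fluorescence rise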
KCNQ1 block – inhibitors of human KCNQ1 channel, primary screen, cell-based, thallium flux, high-throughput; Potassium voltage-gated channel subfamily KQT member 1 (Homo sapiens), P51787; CHO-K1 KCNQ1, FluxOR thallium flux fluorescence; active compounds read high; B-score at 10 µM; 1.3% of 310,000 active; AID 2642, 2010;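 active means compounds whose thallium flux B-score, printed positive for inhibition, exceeds three library SD while starting fluorescence stays within three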;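 further: channel opened by potassium depolarization with thallium stimulus after 20 min compound exposure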
KCNQ1 act – potentiators or activators of KCNQ1 channel, primary screen, cell-based, thallium flux, high-throughput | B-score at 10 µM | Potassium voltage-gated channel subfamily KQT member 1 (Homo sapiens), P51787 | AID 2648, 2010 | 0.35% of 310,000 active | CHO-K1 KCNQ1, thallium flux FluxOR fluorescence; active compounds read high;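 active means fluorescence ratio B-score, a plate-corrected score, at least three library SD, with initial intensity B-score within 5 SD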
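System: Stable KCNQ1 CHO-K1 line | Incubation: 90 min dye loading and 20 min compound exposure, both at room temperature | Measure: Ratio B score | Medium: Assay buffer for compound exposure, DMSO matched across wells | Compound dosing: Single-concentration screen | Probe or stimulus: K+/Tl+ depolarizing stimulus | Measured by: Kinetic FluxOR fluorescence, 10 s baseline plus 110 s post-stimulus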
KCNK9 inh – KCNK9 potassium channel inhibitors, primary screen, HEK293 cells, thallium flux. FluxOR thallium flux fluorescence; active compounds read low. Potassium channel subfamily K member 9 (Homo sapiens), Q9NPC2. 1.2% of 310,000 active. B-score at 10 µM. AID 488922, 2010;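 active means ratio B-score over 3 SD below the library mean, with starting fluorescence within 5 SD of its mean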;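 further: negative B-score means less thallium flux so channel inhibition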
Kir21 block – inhibitors of mouse Kir2.1 inward-rectifier potassium channel; Inward rectifier potassium channel 2 (Mus musculus), P35561; AID 1672, 2009; HEK293-Kir2.1, FluxOR thallium flux fluorescence; active compounds read low; 0.85% of 310,000 active; B-score at 10 µM;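 active means fluorescence ratio B-score at or below minus 3 SD of library scores, with starting-brightness B-score within 2 SD, cut at about -4.2 in these data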;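 further: channel flux triggered by added potassium and thallium sulfate stimulus; B-score of peak minus minimum fluorescence over baseline after thallium stimulus; more negative B-score means stronger Kir2.1 block with less thallium influx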
Target sequence (P35561 whole entry, looked up): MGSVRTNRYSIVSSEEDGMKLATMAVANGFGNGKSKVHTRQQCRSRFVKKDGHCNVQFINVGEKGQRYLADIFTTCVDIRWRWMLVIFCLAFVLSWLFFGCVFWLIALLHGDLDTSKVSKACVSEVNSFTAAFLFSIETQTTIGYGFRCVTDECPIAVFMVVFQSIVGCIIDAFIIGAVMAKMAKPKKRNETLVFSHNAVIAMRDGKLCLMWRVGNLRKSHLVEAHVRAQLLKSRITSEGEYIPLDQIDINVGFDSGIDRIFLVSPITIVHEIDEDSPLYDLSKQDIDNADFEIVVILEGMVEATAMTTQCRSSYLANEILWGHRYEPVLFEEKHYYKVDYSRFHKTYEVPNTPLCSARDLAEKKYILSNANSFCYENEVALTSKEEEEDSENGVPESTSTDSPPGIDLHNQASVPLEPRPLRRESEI
KCNK3 inh – human KCNK3 channel inhibitors, primary screen, CHO cells, FluxOR thallium flux, B-score | Potassium channel subfamily K member 3 (Homo sapiens), O14649 | FluxOR fluorescence; active compounds read low | B-score at 10 µM | 0.84% of 340,000 active;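 active means B-score under library mean minus 4 SD, starting fluorescence ratio at most library mean plus 5 SD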;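 further: more negative B-score means stronger inhibition of thallium flux through KCNK3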
KCNQ1 inh valid – KCNQ1 potassium channel inhibitors, confirmation, cell-based, Tl flux, duplicate. 93% of 1,600 active. shares compounds with KCNQ1 block. KCNQ1 cell line, FluxOR thallium flux fluorescence. inhibition, % at 10 µM;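 active means primary screen active, with duplicate mean exceeding buffer control mean plus 3 SD of buffer wells, cut at about 28% in these data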
CHO Tl flux – thallium flux effects in parental CHO cells, counter-screen for KCNQ1 inhibitor project, cell-based, Tl flux. shares compounds with KCNQ1 block. parental CHO-K1, FluxOR thallium flux fluorescence ratio; active compounds read low; zero means no signal rise above baseline. fluorescence ratio (Tl flux) at 10 µM. 21% of 1,600 active;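 active means mean of duplicate thallium-flux fluorescence ratios in parental host cells more than 5 SD below the buffer control mean, cut at about 0.38 in these data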;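 further: ratio is peak minus minimum fluorescence divided by baseline fluorescence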
KCNQ1 ephys val – KCNQ1 channel inhibitors, confirmation, orthogonal assay, cell-based, automated electrophysiology. calls only at 10 µM. KCNQ1-CHO cells, automated patch clamp current. 20% of 490 active. shares compounds with KCNQ1 block. AID 624120, 2012;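 active means KCNQ1 current drop exceeding 3 SD of negative control wells, seen in both duplicate runs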;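 further: steady state current during a 2 s step from -80 to +40 mV; negative values mean current inhibition and positive values mean potentiation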
KCNQ2 inh – KCNQ2 channel inhibition, selectivity assay for KCNQ1 inhibitor project, cell-based; shares compounds with KCNQ1 block; KCNQ2 cells, FluxOR thallium flux fluorescence; inhibition, % at 10 µM; 71% of 1,600 active; AID 651746, 2012;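 active means mean percent inhibition of the KCNQ2 thallium signal more than 5 SD above the buffer-only control wells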;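 further: KCNQ2 expressed in CHO cells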
KCNQ1-KCNE1 inh – KCNQ1/KCNE1 channel inhibition, selectivity assay for KCNQ1 inhibitor project, CHO-K1 cells, thallium flux, FluxOR | FluxOR thallium flux fluorescence | AID 652147, 2013 | shares compounds with KCNQ1 block | inhibition, % at 10 µM | 77% of 1,600 active;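 active means mean percent inhibition of duplicate wells above the buffer-only control mean plus 3 SD of those controls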
KCNK9 block conf – KCNK9 potassium channel inhibitors, confirmation, HEK293 cells, thallium flux, duplicate | shares compounds with KCNK9 inh | FluxOR thallium flux fluorescence | inhibition, % at 10 µM | 43% of 4,900 active | AID 492992, 2010;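 active means thallium signal inhibited by more than 5 SD of the compound-free buffer control wells, on both duplicate plates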
Kir21 sel – mouse Kir2.1 channel inhibition, confirmation, selectivity assay for KCNK9 modulator project, cell-based, HEK293, thallium flux; shares compounds with KCNK9 inh; Kir2.1 cells, FluxOR thallium flux fluorescence; inhibition, % at 10 µM; 4% of 4,900 active; AID 492993, 2010;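 active means thallium signal drop more than 5 SD beyond the mean of the no-compound control wells, seen in both duplicate plates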;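 further: signal is fluorescence rise after thallium addition divided by baseline fluorescence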
HEK293 Tl ctr – thallium flux in non-induced HEK293 cells, confirmation, counter-screen for KCNK9 inhibitor project, cell-based, second counter screen, non-induced KCNK9-HEK293; shares compounds with KCNK9 inh; FluxOR thallium flux; inhibition, % at 10 µM; 40% of 4,900 active; AID 492997, 2010;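 active means thallium signal drop beyond 5 SD of the untreated control mean, on both duplicate plates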
Numbers stand for hits; . = inactive; / = no result shown.

SMILES	hERG rescue	KCNQ1 block	KCNQ1 act	KCNK9 inh	Kir21 block	KCNK3 inh	KCNQ1 inh valid	CHO Tl flux	KCNQ2 inh	KCNQ1-KCNE1 inh	KCNK9 block conf	Kir21 sel	HEK293 Tl ctr	others
NC(=S)Nc1ccc(Cl)c(Cl)c1	.	.	.	.	.	.	/	/	/	/	/	/	/
Cc1cc(C)n(-c2nc3ccccc3nc2N2CCN(C(=O)c3ccccc3)CC2)n1	.	.	.	.	.	.	/	/	/	/	.	.	.
CCOC(=O)c1c(-c2cccc([N+](=O)[O-])c2)csc1NC(=O)C1CCCCC1	.	.	.	.	.	.	/	/	/	/	/	/	/
Cc1csc(NC(=O)c2c(O)c3c(n(CC(C)C)c2=O)CCCC3)n1	.	10	.	-13.6	.	-9.77	104.0	.	107.7%	90.0%	55.0%	.	35.0%	KCNQ1 ephys val=.
COc1ccc(C(=O)NC(C)c2ccncc2)cc1S(=O)(=O)N(C)Cc1ccccc1 (centres undefined)	/	/	/	/	/	.	/	/	/	/	/	/	/
O=C1C[C@@H]2c3c(cccc3CN1Cc1ccc(Br)cc1)C[C@@H](O)[C@H]2O	/	/	/	/	/	.	/	/	/	/	/	/	/
O=C(CN1C(=O)/C(=C\c2cccc(Cl)c2)Sc2ccccc21)NCCCN1CCOCC1	.	.	.	.	.	.	/	/	/	/	/	/	/
N#Cc1c(N)nc2c(c1-c1ccc3c(c1)OCO3)CCc1ccccc1-2	.	13	.	-11	.	.	119.5	0.346	109.3%	181.0%	31.0%	.	30.0%
CC(C)Cn1c2c(c(O)c(C(=O)Nc3nccs3)c1=O)CCCC2	.	7	.	-8.31	.	.	100.0	.	112.3%	165.5%	44.0%	.	27.0%	KCNQ1 ephys val=.
O=C(CC1SC(=Nc2ccccc2)N(CCCO)C1=O)Nc1ccc(Cl)cc1 (centres undefined)	.	9	.	.	.	.	72.0	.	78.0%	110.0%	.	.	.
CS(=O)(=O)N1CCN(C(=O)c2ccc(Cl)s2)CC1	.	.	.	.	.	.	/	/	/	/	/	/	/
Cc1cc(C)n(-c2nc(SCCN(C)C)c3c4c(sc3n2)CCCC4)n1	.	14	.	-9.75	-8.01	.	87.5	.	108.7%	112.5%	44.0%	43.5%	27.5%
